{"data": "Experimental data collected from several papers", "SLC22A8": "Organic anion transporter 3 (SLC22A8, Homo sapiens, UniProt Q8TCC7)", "note": "Each line is one published result; the experiments were not run side by side."}
{"Structure (SMILES)": "CC(C)(O)c1ccccc1-c1ccc2[nH]c(/C=C/c3ccc(C(F)(F)F)cc3)nc2c1", "test system": "male human, plasma", "setting": "oral, 5 mg, single dose, fasted, healthy volunteers", "quantity": "AUC(0-t)", "result": "971 ng·h/mL"}
{"Structure (SMILES)": "CON=C(N)c1ccc(-c2ccc(-c3ccc(C(N)=NOC)cc3)o2)cc1", "tested on": "Cytochrome P450 4F3 (CYP4F3, Homo sapiens, UniProt Q08477)", "test": "enzyme activity, substrate", "quantity": "Km", "result": "3.2 µM"}
{"Structure (SMILES)": "CCCCNc1cc(C(=O)O)cc(S(N)(=O)=O)c1Oc1ccccc1", "tested on": "SLC22A8", "test": "transporter uptake, inhibitor, radiometric", "setting": "200 µM, 1 h, oocytes", "quantity": "inhibition", "result": "97%"}
{"Structure (SMILES)": "CC(C)n1cc(C#N)c2cc(-n3cc(C(=O)O)cn3)ccc21", "test system": "human, plasma", "setting": "oral, 200 mg, single dose, fed", "quantity": "AUC(0-t)", "result": "43700 ng·h/mL"}
{"Structure (SMILES)": "CCc1nc2c(C)cc(N3CCN(CC(=O)N4CC(O)C4)CC3)cn2c1N(C)c1nc(-c2ccc(F)cc2)c(C#N)s1", "test system": "human, plasma", "setting": "oral, 1500 mg, single dose, fed, healthy volunteers", "quantity": "AUC(0-inf)", "result": "168000 ng·h/mL"}
{"Structure (SMILES)": "CC(=O)O[C@H]1C(=O)[C@@]2(C)[C@H]([C@H](OC(=O)c3ccccc3)[C@]3(O)C[C@H](OC(=O)[C@H](O)[C@@H](NC(=O)c4ccccc4)c4ccccc4)C(C)=C1C3(C)C)[C@]1(OC(C)=O)CO[C@@H]1C[C@@H]2O", "tested on": "Bel-7402", "test": "cell growth or viability, MTT", "setting": "48 h", "quantity": "IC50", "result": "28.2 µM"}
{"Structure (SMILES)": "CC(C)(C)c1ccc(O)c(CN(Cc2cc(C(C)(C)C)ccc2O)C2CCC(NC(N)=O)CC2)c1 (stereo not shown)", "test system": "male C57BL/6 mouse, brain", "setting": "intraperitoneal, 5 mg/kg, single dose", "quantity": "tissue/plasma ratio", "result": 0.68}
{"Structure (SMILES)": "CN(C(=O)n1cnc(-c2ccc[n+]([O-])c2)c1)C1CCCCC1", "tested on": "SLC22A8", "test": "transporter uptake, inhibitor", "test system": "HEK293", "setting": "3 µg/mL", "quantity": "inhibition", "result": "10%"}
{"Structure (SMILES)": "O=C(O)CSc1nnc(Br)n1-c1ccc(C2CC2)c2ccccc12", "tested on": "SLC22A8", "test": "transporter uptake, inhibitor, radiometric", "setting": "5 µM, 1 h, oocytes", "quantity": "inhibition", "result": "64%"}
{"Structure (SMILES)": "COc1ccc([C@@H]2CN(C(=O)[C@@H](O)CO)C[C@@]2(C)[C@@H](C)O)cc1OC1CN(c2ccc(C)cn2)C1", "test system": "human, plasma", "setting": "oral, 20 mg, single dose, healthy volunteers", "quantity": "AUC(0-inf)", "result": "4090 ng·h/mL"}
